Test results reported in ChEMBL document CHEMBL2321757, “Anti-leukemic activity of ubiquinone-based compounds targeting trans-plasma membrane electron transport” (J Med Chem, 2013).
Calls of active or inactive are those of the source. The rule behind the calls is not given here.

What was measured:
[1] = Inhibition of tPMET complex in human HL60 cells after 30 mins by WST-1/mPMS reduction assay; format: cell-based; conditions: HL-60, 0.5 h
Method in brief: (§1)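 Exponential-phase cells were resuspended in HBSS at 1.0 × 10⁶ cells/mL final. Compound in DMSO was serially diluted 10-fold in HBSS from 200 μM, in triplicate, and preincubated 30 min at 37 °C, 5% CO₂. WST-1 (500 μM final) with mPMS (20 μM final) was then added. Reduction was read in real time at 450 nm over 40 min. IC50 is a dose-response mean ± SEM (n = 2/3).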

HL-60 [2] = assay: Antiproliferative activity against human HL60 cells after 48 hrs by MTT assay; format: functional, cell-based; conditions: HL-60, 48 h
Method in brief: (§2)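 HL60 cells were grown in RPMI-1640 with 5% FBS. The mtDNA-knockout line was derived by 6−8 weeks in ethidium bromide (50 ng/mL) and kept with 50 μg/mL uridine and 1 mM pyruvate. Compound in DMSO was serially diluted 3-fold in RPMI […], in triplicate. Cells at 0.2 × 10⁶/mL final ran 48 h at 37 °C, 5% CO₂. MTT was added for 2 h, then overnight lysis, read at A570. IC50 is a dose-response mean ± SEM (n = 2/3).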

[3] = Inhibition of tPMET complex in human mitochondrial gene-knockout HL60 cells after 30 mins by WST-1/mPMS reduction assay; format: cell-based; conditions: HL-60, 0.5 h; method in brief: as §1
HL-60 [4] = assay: Antiproliferative activity against human mitochondrial gene-knockout HL60 cells after 48 hrs by MTT assay; format: functional, cell-based; conditions: HL-60, 48 h; method in brief: as §2
HL-60 [5] = assay: Induction of apoptosis in human HL60 cells at 30 uM after 24 hrs by propidium iodide staining-based flow cytometric analysis; format: functional, cell-based
HL-60 [6] = assay: Induction of apoptosis in human mitochondrial gene-knockout HL60 cells at 30 uM after 72 hrs by propidium iodide staining-based flow cytometric analysis; format: functional, cell-based
HL-60 [7] = assay: Cell cycle arrest in human mitochondrial gene-knockout HL60 cells assessed as accumulation at G1 phase at 30 uM after 24 hrs by propidium iodide staining-based flow cytometric analysis (reference value: 55 %); format: functional
HL-60 [8] = assay: Cell cycle arrest in human HL60 cells assessed as accumulation at G1 phase at 30 uM after 24 hrs by propidium iodide staining-based flow cytometric analysis (reference value: 38 %); format: functional
HL-60 [9] = assay: Cell cycle arrest in human mitochondrial gene-knockout HL60 cells assessed as accumulation at G2 phase at 30 uM after 24 hrs by propidium iodide staining-based flow cytometric analysis (reference value: 18 %); format: functional
HL-60 [10] = assay: Cell cycle arrest in human HL60 cells assessed as accumulation at G2 phase at 30 uM after 24 hrs by propidium iodide staining-based flow cytometric analysis (reference value: 22 %); format: functional
HL-60 [11] = assay: Cell cycle arrest in human mitochondrial gene-knockout HL60 cells assessed as accumulation at sub G1 phase at 30 uM after 24 hrs by propidium iodide staining-based flow cytometric analysis (reference value: 3 %); format: functional
HL-60 [12] = assay: Cell cycle arrest in human HL60 cells assessed as accumulation at S phase at 30 uM after 24 hrs by propidium iodide staining-based flow cytometric analysis (reference value: 28 %); format: functional
HL-60 [13] = assay: Cell cycle arrest in human HL60 cells assessed as accumulation at sub G1 phase at 30 uM after 24 hrs by propidium iodide staining-based flow cytometric analysis (reference value: 11 %); format: functional
HL-60 [14] = assay: Cell cycle arrest in human mitochondrial gene-knockout HL60 cells assessed as accumulation at S phase at 30 uM after 24 hrs by propidium iodide staining-based flow cytometric analysis (reference value: 24 %); format: functional

Row | IC50 (HL-60 [2]) [µM] | IC50 (HL-60 [4]) [µM] | Compound | IC50 [1] [µM] | IC50 [3] [µM] | Activity (HL-60 [5]) | Activity (HL-60 [6]) | Activity (HL-60 [7]) [%] | Activity (HL-60 [8]) [%] | Activity (HL-60 [9]) [%] | Activity (HL-60 [10]) [%] | Activity (HL-60 [11]) [%] | Activity (HL-60 [12]) [%] | Activity (HL-60 [13]) [%] | Activity (HL-60 [14]) [%]
1 | 13 | 8 | COC1=C(OC)C(=O)C(CCCCCO)=C(C)C1=O | > 200 | 123 |  |  |  |  |  |  |  |  |  | 
2 | 3 | 15 | COC1=C(OC)C(=O)C(CCCCCCCCCCN2CCOCC2)=C(C)C1=O | 33 | 46 |  |  |  |  |  |  |  |  |  | 
3 | 35 | 44 | COC1=C(OC)C(=O)C(CCCCCCCCCCn2cc[n+](C)c2)=C(C)C1=O | 23 | 78 |  |  |  |  |  |  |  |  |  | 
4 | 13 | 15 | COC1=C(OC)C(=O)C(CCCO)=C(C)C1=O | > 200 | 92 |  |  |  |  |  |  |  |  |  | 
5 | 3 | 15 | COC1=C(OC)C(=O)C(CCCCCCCCCCn2ccnc2)=C(C)C1=O | 14 | 33 |  |  |  |  |  |  |  |  |  | 
6 | 36 | > 200 | COC1=C(OC)C(=O)C(CCCCCCCCCCO)=C(C)C1=O [IDEBENONE] | 77 | 70 |  |  | 36 | 51 | 15 | 35 | 99 | 2 | 12 | 36
7 | 1 | > 200 | COC1=C(OC)C(=O)C(CCCCCCCCCC[N+]2(C)CCOCC2)=C(C)C1=O | 122 | > 200 |  |  |  |  |  |  |  |  |  | 

Continued, molecule first:

Row | Compound | IC50 (HL-60 [2]) [µM] | IC50 (HL-60 [4]) [µM] | IC50 [1] [µM] | IC50 [3] [µM] | Activity (HL-60 [5]) | Activity (HL-60 [6]) | Activity (HL-60 [7]) [%] | Activity (HL-60 [8]) [%] | Activity (HL-60 [9]) [%] | Activity (HL-60 [10]) [%] | Activity (HL-60 [11]) [%] | Activity (HL-60 [12]) [%] | Activity (HL-60 [13]) [%] | Activity (HL-60 [14]) [%]
8 | COC1=C(OC)C(=O)C(CCCOCc2cccc(S(=O)(=O)O)c2)=C(C)C1=O | > 200 | > 200 | > 200 | > 200 |  |  |  |  |  |  |  |  |  | 
9 | COC1=C(OC)C(=O)C(CCCCCCCCCCN(Cc2ccccc2)Cc2ccccc2)=C(C)C1=O | 33 | > 200 | > 200 | > 200 |  |  |  |  |  |  |  |  |  | 
10 | COC1=C(OC)C(=O)C(CCCCCCCCCCOCc2cccc(S(=O)(=O)O)c2)=C(C)C1=O | 143 | 120 | 81 | 70 |  |  |  |  |  |  |  |  |  | 
11 | COC1=C(OC)C(=O)C(CCCCCCCCCC[N+](Cc2ccccc2)(Cc2ccccc2)Cc2ccccc2)=C(C)C1=O | 2 | 3 | 14 | 54 | Active |  |  |  |  |  |  |  |  | 
12 | COC1=C(OC)C(=O)C(CCCCCCCCCCn2cc[n+](Cc3ccccc3)c2)=C(C)C1=O | 2 | 5 | 9 | 68 |  |  |  |  |  |  |  |  |  | 
13 | COC1=C(OC)C(=O)C(CCCCCCCCCCOc2cc(O)cc(O)c2)=C(C)C1=O | 16 | 63 | 6 | 13 | Active | Active |  |  |  |  |  |  |  | 
14 | COC1=C(OC)C(=O)C(CCCCCCCCCC[N+](C)(Cc2ccccc2)Cc2ccccc2)=C(C)C1=O.[I-] | 3 | 3 | 10 | 47 | Active |  | 35 | 24 | 0 | 10 | 0 | 8 | 57 | 0
15 | COC1=C(OC)C(=O)C(CCCCCCCCCCc2c(O)cc(O)cc2O)=C(C)C1=O | > 200 | > 200 | 21 | 9 |  |  |  |  |  |  |  |  |  | 
